Source: ChEMBL document CHEMBL3868612, “Discovery of a potent and selective ROMK inhibitor with improved pharmacokinetic properties based on an octahydropyrazino[2,1-c][1,4]oxazine scaffold” (Bioorg Med Chem Lett, 2016)

Columns and labels:
[1] = biological target: T1, ATP-sensitive inward rectifier potassium channel 1 (Homo sapiens, UniProt P48048); assay: Inhibition of human ROMK expressed in CHO cells after 6 mins at -70 mV holding potential by electrophysiology method; format: cell-based
T1 sequence (P48048 whole entry): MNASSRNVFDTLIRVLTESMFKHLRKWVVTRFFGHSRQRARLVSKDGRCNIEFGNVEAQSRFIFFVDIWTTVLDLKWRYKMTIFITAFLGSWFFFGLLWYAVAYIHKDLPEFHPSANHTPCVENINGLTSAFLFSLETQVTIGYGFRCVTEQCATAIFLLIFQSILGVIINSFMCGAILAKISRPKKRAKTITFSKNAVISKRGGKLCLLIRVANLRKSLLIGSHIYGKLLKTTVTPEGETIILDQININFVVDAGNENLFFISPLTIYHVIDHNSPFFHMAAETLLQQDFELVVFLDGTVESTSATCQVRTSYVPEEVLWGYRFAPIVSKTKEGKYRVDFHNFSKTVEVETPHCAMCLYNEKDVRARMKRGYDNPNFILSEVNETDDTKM

[2] = biological target: T2, Voltage-gated inwardly rectifying potassium channel KCNH2 (Homo sapiens, UniProt Q12809); assay: Inhibition of human ERG by electrophysiology method
[3] = Half life in Sprague-Dawley rat at 0.5 mg/kg, iv or 1 mg/kg, po; format: ADME, organism-based; settings: in vivo
[4] = Dose normalized AUC in Sprague-Dawley rat at 1 mg/kg, po; format: ADME, organism-based; settings: in vivo
[5] = Oral bioavailability in Sprague-Dawley rat at 1 mg/kg; format: ADME, organism-based; settings: in vivo
[6] = Half life in po dosed human; format: ADME, organism-based; settings: in vivo
[7] = Half life in Sprague-Dawley rat at 1 mg/kg, iv or 2 mg/kg, po; format: ADME, organism-based; settings: in vivo
[8] = Oral bioavailability in Sprague-Dawley rat at 2 mg/kg; format: ADME, organism-based; settings: in vivo
[9] = Dose normalized AUC in Sprague-Dawley rat at 2 mg/kg, po; format: ADME, organism-based; settings: in vivo
CHO = assay: Selectivity ratio of IC50 for displacement of 35S-MK499 from human ERG to IC50 for human ROMK expressed in CHO cells; format: cell-based
[10] = biological target: T2, Voltage-gated inwardly rectifying potassium channel KCNH2; assay: Displacement of 35S-MK499 from human ERG expressed in HEK293 cell membranes
Method in brief: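 Membranes were prepared from HEK-293 cells stably expressing hERG. Binding was measured as displacement of 35S-MK499.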

T2 sequence (Q12809 whole entry): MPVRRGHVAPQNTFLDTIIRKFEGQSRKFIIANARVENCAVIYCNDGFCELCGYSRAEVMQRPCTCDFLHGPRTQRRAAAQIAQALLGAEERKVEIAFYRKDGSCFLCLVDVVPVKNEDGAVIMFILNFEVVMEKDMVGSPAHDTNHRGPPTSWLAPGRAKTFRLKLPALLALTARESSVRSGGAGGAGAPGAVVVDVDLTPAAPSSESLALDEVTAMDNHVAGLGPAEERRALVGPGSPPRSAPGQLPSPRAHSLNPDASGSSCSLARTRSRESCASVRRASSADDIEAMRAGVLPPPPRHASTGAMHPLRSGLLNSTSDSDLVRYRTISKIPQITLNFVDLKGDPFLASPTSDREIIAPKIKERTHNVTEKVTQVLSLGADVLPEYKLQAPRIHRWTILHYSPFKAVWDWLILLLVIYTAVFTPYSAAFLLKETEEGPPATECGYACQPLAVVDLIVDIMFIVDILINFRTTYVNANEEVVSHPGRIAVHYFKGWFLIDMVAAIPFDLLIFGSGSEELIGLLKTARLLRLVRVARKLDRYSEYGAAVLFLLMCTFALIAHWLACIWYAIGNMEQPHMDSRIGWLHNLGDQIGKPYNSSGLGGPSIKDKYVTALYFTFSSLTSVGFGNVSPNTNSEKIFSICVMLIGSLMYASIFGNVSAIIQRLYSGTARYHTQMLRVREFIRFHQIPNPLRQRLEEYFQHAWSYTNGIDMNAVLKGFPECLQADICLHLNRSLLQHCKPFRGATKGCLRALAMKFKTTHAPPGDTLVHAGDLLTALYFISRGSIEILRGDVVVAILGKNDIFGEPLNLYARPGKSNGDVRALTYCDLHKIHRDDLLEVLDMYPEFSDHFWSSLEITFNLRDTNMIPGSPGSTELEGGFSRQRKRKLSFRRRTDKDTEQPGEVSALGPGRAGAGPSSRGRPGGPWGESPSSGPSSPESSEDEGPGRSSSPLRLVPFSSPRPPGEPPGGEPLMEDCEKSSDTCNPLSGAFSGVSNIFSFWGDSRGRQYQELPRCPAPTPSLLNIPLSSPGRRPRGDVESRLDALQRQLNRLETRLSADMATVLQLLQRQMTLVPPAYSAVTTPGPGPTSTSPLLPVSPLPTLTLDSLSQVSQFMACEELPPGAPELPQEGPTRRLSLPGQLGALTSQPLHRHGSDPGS

| Structure (SMILES) | IC50 [1] | IC50 [2] | half-life [3] | AUC/dose [4] | bioavailability [5] | other results |
| --- | --- | --- | --- | --- | --- | --- |
| O=C(Cc1ccc(-n2cnnn2)nc1)N1CCN2C[C@@H](c3ccc4nonc4c3)OC[C@@H]2C1 | 45 nM |  |  |  |  |  |
| Cc1c([C@@H]2CN3CCN(C(=O)Cc4cnc(-n5cnnn5)cn4)C[C@H]3CO2)ccc(F)c1C#N | 33 nM | 10000 nM | 84 min | 4.64 µM·kg·h/mg | 100% |  |
| Cc1cccc(Nc2ccncc2S(=O)(=O)NC(=O)NC(C)C)c1 [TORSEMIDE] |  |  |  |  |  | half-life [6]: 180 min |
| Cc1c([C@H]2CN3CCN(C(=O)Cc4cnc(-n5cnnn5)nc4)C[C@H]3CO2)ccc(F)c1C#N | 39 nM |  |  |  |  | half-life [7]: 81.6 min; bioavailability [8]: 54%; AUC/dose [9]: 1.01 µM·kg·h/mg |
| Cc1c(C#N)cccc1[C@@H]1CN2CCN(C(=O)Cc3ccc(-n4cnnn4)nc3)C[C@@H]2CO1 | 27 nM | 14800 nM | 98.4 min | 2 µM·kg·h/mg | 67% |  |
| Cc1c([C@H]2CN3CCN(C(=O)Cc4ccc(-n5cnnn5)nc4)C[C@@H]3CN2)ccc2c1COC2=O | 140 nM |  |  |  |  | Ratio IC50 (CHO): 157; IC50 [10]: 22000 nM |
| Cc1c([C@@H]2CN3CCN(C(=O)Cc4cnc(-n5cnnn5)nc4)C[C@H]3CO2)ccc(F)c1C#N | 18 nM |  |  |  |  |  |
| O=C1OCCc2cc([C@@H]3CN4CCN(C(=O)Cc5cnc(-n6cnnn6)nc5)C[C@H]4CO3)ccc21 | 260 nM | > 90000 nM | 29.4 min | 0.18 µM·kg·h/mg | 12% |  |
| Cc1c([C@H]2CN3CCN(C(=O)Cc4ccc(-n5cnnn5)nc4)C[C@H]3CO2)ccc2c1COC2=O | 88 nM | 56500 nM | 40.2 min | 0.32 µM·kg·h/mg | 46% | Ratio IC50 (CHO): 305; IC50 [10]: 26800 nM |
| Cc1c([C@H]2CN3CCN(C(=O)Cc4ccc(-n5cnnn5)nc4)C[C@H]3CO2)ccc(F)c1C#N | 41 nM | 12500 nM | 87.6 min | 1.8 µM·kg·h/mg | 69% |  |
| Cc1c(C#N)cccc1[C@@H]1CN2CCN(C(=O)Cc3ccc(-n4cnnn4)nc3)C[C@H]2CO1 | 50 nM |  |  |  |  |  |
| O=C1OCCc2cc([C@H]3CN4CCN(C(=O)Cc5ccc(-n6cnnn6)nc5)C[C@@H]4CO3)ccc21 | 165 nM |  | 45 min | 2.25 µM·kg·h/mg | 98% |  |
| Cc1c(C#N)cccc1[C@H]1CN2CCN(C(=O)Cc3ccc(-n4cnnn4)nc3)C[C@H]2CO1 | 112 nM | 17600 nM |  |  |  |  |
| Cc1c([C@H]2CN3CCN(C(=O)Cc4ccc(-n5cnnn5)nc4)C[C@@H]3CO2)ccc2c1COC2=O | 105 nM |  |  |  |  | Ratio IC50 (CHO): 508; IC50 [10]: 53400 nM |
| Cc1c([C@@H]2CN3CCN(C(=O)Cc4ccc(-n5cnnn5)nc4)C[C@H]3CO2)ccc(F)c1C#N | 36 nM | 10000 nM | 63 min | 1 µM·kg·h/mg | 57% |  |
| Cc1c([C@H]2CN3CCN(C(=O)Cc4cnc(-n5cnnn5)cn4)C[C@H]3CO2)ccc(F)c1C#N | 107 nM | 12300 nM |  |  |  |  |
| Cc1c([C@H]2CN3CCN(C(=O)Cc4ccc(-n5cnnn5)nn4)C[C@H]3CO2)ccc(F)c1C#N | 86 nM |  |  |  |  |  |
| Cc1c([C@@H]2CN3CCN(C(=O)Cc4ccc(-n5cnnn5)nc4)C[C@H]3CS2)ccc2c1COC2=O | 100 nM |  |  |  |  | Ratio IC50 (CHO): 89; IC50 [10]: 8900 nM |
| Cc1c([C@@H]2CN3CCN(C(=O)Cc4ccc(-n5cnnn5)nc4)C[C@@H]3CO2)ccc2c1COC2=O | 86 nM | 74900 nM | 48 min | 2.02 µM·kg·h/mg | 100% | Ratio IC50 (CHO): 690; IC50 [10]: 59400 nM |
| Cc1c([C@@H]2CN3CCN(C(=O)Cc4ccc(-n5cnnn5)nc4)C[C@@H]3CO2)ccc(F)c1C#N | 60 nM | > 10000 nM |  |  |  |  |
| O=C1OCCc2cc([C@H]3CN4CCN(C(=O)Cc5ccc(-n6cnnn6)nc5)C[C@H]4CO3)ccc21 | 205 nM |  |  |  |  |  |
| Cc1c([C@@H]2CN3CCN(C(=O)Cc4ccc(-n5cnnn5)nc4)C[C@H]3CO2)ccc2c1COC2=O | 65 nM | 19700 nM | 60 min | 2.05 µM·kg·h/mg | 82% | Ratio IC50 (CHO): 325; IC50 [10]: 21100 nM |
| O=C(Cc1ccc(-n2cnnn2)nc1)N1CCN2C[C@H](c3ccc4nonc4c3)OC[C@@H]2C1 | 104 nM |  |  |  |  |  |
| Cc1c([C@@H]2CN3CCN(C(=O)Cc4ccc(-n5cnnn5)nc4)C[C@H]3CO2)ccc2nonc12 | 72 nM | > 10000 nM |  |  |  |  |
| O=C1OCCc2cc([C@@H]3CN4CCN(C(=O)Cc5ccc(-n6cnnn6)nc5)C[C@H]4CO3)ccc21 | 57 nM |  | 51 min | 1.4 µM·kg·h/mg | 65% |  |
| Cc1c([C@H]2CN3CCN(C(=O)Cc4ccc(-n5cnnn5)cn4)C[C@H]3CO2)ccc(F)c1C#N | 70 nM | 19900 nM | 57.6 min |  | 68% |  |
| Cc1c([C@H]2CN3CCN(C(=O)Cc4ccc(-n5cnnn5)nc4)C[C@H]3CO2)ccc2nonc12 | 83 nM | 10000 nM | 58.2 min | 1.8 µM·kg·h/mg | 100% |  |
| O=C1OCCc2cc([C@@H]3CN4CCN(C(=O)Cc5ccc(-n6cnnn6)cc5)C[C@H]4CO3)ccc21 |  | > 30000 nM |  |  |  |  |
